An excerpt weighted towards active compounds, which were near 3.1% of everything screened.
GPR7 antagonist: human neuropeptides B/W receptor 1 antagonism; P48145; GPR7-expressing cells, fluorescence antagonist assay; inhibition, % at 4.4 µM; hit rate 1.1% among 290,000; AID 1861; in the data active = inhibition above about 16%, passing the limit was not always enough;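 note: cells stimulated with the agonist NPW; 0% = agonist with vehicle and 100% = vehicle without agonist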
GalR3 antagonist: human GalR3 antagonism; inhibition, % at 3 µM; hit rate 0.44% among 360,000; AID 651719; HEK293 GalR3-CNG cAMP membrane potential fluorescence; galR3 body fused to GalR1 C-terminus;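 active = inhibition above the screen-wide average plus 3 SD, cut at about 13% in these data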;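 note: forskolin and galanin both at EC90 stimulate the cells; cAMP rise reported by CNG channel membrane potential dye signal; 0% = forskolin plus galanin with DMSO and 100% = forskolin alone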
CHO parental Ca: counter-screen: ATP calcium response change in parental CHO cells. hit rate 0.63% among 330,000. inhibition, % at 5.6 µM. parental CHO-K1, ATP-induced calcium, Fluo-8 fluorescence;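 active = inhibition above that plate's mean sample inhibition plus 3 SD, cut at about 26% in these data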;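 note: 0% = ATP-challenged DMSO wells and 100% = DMSO wells without ATP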
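test system = CHO parental line | reagent = ATP stimulus | measured by = intracellular calcium via Fluo-8 no-wash fluorescent dye | control set = ATP and no-ATP DMSO wells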
OX1R antag-1: OX1R (human) antagonism | hit rate 1.8% among 330,000 | O43613 | AID 485270 | OX1R-expressing cells, FRET antagonist read-out | inhibition, % at 6.6 µM; in the data active = inhibition mostly above about 38%, no sharp cut-off; inactive = mostly below about 40%;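 note: 0% = agonist challenge alone and 100% = reference antagonist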
Target sequence (O43613 whole entry, looked up): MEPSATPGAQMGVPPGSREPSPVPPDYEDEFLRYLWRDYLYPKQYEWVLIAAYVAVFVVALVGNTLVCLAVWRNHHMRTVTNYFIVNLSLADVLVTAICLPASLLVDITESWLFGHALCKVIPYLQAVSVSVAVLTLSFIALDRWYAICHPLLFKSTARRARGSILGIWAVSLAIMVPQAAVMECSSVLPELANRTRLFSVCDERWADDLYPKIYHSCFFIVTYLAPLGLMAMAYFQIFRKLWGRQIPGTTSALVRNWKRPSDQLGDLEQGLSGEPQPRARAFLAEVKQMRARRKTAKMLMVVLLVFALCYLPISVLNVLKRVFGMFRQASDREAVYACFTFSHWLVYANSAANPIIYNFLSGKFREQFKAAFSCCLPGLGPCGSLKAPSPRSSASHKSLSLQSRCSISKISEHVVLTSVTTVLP
OX1R antag-2: blocks the human orexin 1 receptor. O43613. CHO/OX1R cells, Fluo-8 calcium fluorescence, orexin A. inhibition, % at 5 µM. hit rate 0.43% among 330,000. AID 434989;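 active = inhibition above its plate's threshold, mean inhibition of all tested compounds on the plate plus 3 SD, cut at about 37% in these data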;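 note: 0% = orexin A challenge wells and 100% = SB-334867-A antagonist wells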
GalR3 conf: GalR3 (human) antagonism, confirmation. HEK293 GalR3 CNG cAMP biosensor, membrane potential fluorescence; galR3 fused to GalR1 carboxy tail; challenged with forskolin and galanin at EC90. shares compounds with GalR3 antagonist. inhibition, % at 3 µM. hit rate 59% among 1,600;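 active = inhibition above the primary screen's cutoff, the mean inhibition of all screened compounds plus 3 SD, cut at about 13% in these data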;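 note: 0% = forskolin plus galanin and 100% = forskolin alone with DMSO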
CNG parental: parental cell agonism counter-screen for GalR3 antagonists | shares compounds with GalR3 antagonist | HEK293-CNG parental cells, cAMP membrane potential fluorescence; normalised: DMSO wells 0%, forskolin wells 100% | activation, % at 3 µM | hit rate 10% among 1,600 | AID 652268; in the data active = activation above about 1.3%
* marks the source's active call; other numbers are inactive results; nt = no result shown.

SMILES	GPR7 antagonist	GalR3 antagonist	CHO parental Ca	OX1R antag-1	OX1R antag-2	GalR3 conf	CNG parental
COc1ccc(/C=C(/NC(=O)c2ccco2)C(=O)NCCc2ccccc2)cc1	-7	-5	-16	21	-20	nt	nt
Cc1cc(-c2ccc(C)c(S(=O)(=O)NCc3ccc(Br)cc3)c2)on1	-9	-3	-2	23	6	nt	nt
CCCCC[C@H](O)/C=C/[C@H]1C=CC(=O)[C@@H]1C/C=C\CCCC(=O)O	-16	nt	nt	nt	nt	nt	nt
O=C(O)c1ccc(NC(=S)NC(=O)c2ccc(-c3ccc(Br)cc3)o2)cc1	-7	13*	6	15	-2	-19	1.7*
COc1ccc(-c2nc3ccc(Br)cn3c2Cc2ccccc2)cc1OC	nt	-2	nt	nt	nt	nt	nt
O=[N+]([O-])c1ccc(-c2ccc(S(=O)(=O)N3CCOCC3)cc2)cc1	-3	-9	-3	14	-14	nt	nt
CCc1nc2ccccc2c(C(=O)OCC(=O)Nc2cccc(S(=O)(=O)NC3=NCCCCC3)c2)c1C	1	14*	-4	19	-19	0	-1
O=C(O)c1sccc1Oc1ccc(NS(=O)(=O)c2ccc(Cl)cc2)cc1	-11	-8	-2	-3	-8	nt	nt
COc1cc(C(=O)O[C@H]2CC(C)=CC[C@@]3(C)CC[C@@](O)(C(C)C)[C@H]23)ccc1O	-15	26*	9	12	-16	21*	0
CN(C)S(=O)(=O)c1cccc(C(=O)Nc2ccccc2[N+](=O)[O-])c1	-5	15*	-11	26	-19	2	0
COc1ccc(C(=O)NC(=S)Nc2ccc(CN3CCCCC3)cc2)cc1Cl	8	15*	-10	-8	-16	7	9.7*
COc1ccc(CCC(=O)N2CCCSC2=Nc2ccc(C(C)=O)cc2)cc1	-6	-8	-18	10	-29	nt	nt
O=C(CN1CCCCCC1)Nc1ccc([N+](=O)[O-])cc1Cl	-9	-3	-12	13	-17	nt	nt
CN1CCN(C(=S)C(=O)Nc2ccc(Br)cc2)CC1	4	40*	1	16	-9	4	0
COc1cc(CC(=O)OCC(=O)N2CCCCC2)cc(OC)c1OC	0	-13	-14	1	-14	nt	nt
CCOC(=O)C1=C(C)NC2=C(C(=O)CC(C)(C)C2)C1c1ccc(O)c(OCC)c1 (centres undefined)	-7	22*	0	11	-10	29*	0
Cc1cccc(OC(C)C(=O)N/N=C\c2ccncc2)c1 (centres undefined)	-19	-3	-9	8	-5	nt	nt
N#CCSc1nc(N)c(C#N)c(C2CCCCC2)c1C#N	-13	72*	-17	13	-23	88*	0
Cn1c(=O)c2c(ncn2CCCC(=N)N2CCOCC2)n(C)c1=O	-3	-4	12	13	-5	nt	nt
CCCCNC(=O)COC(=O)c1ccccc1F	-8	19*	-11	3	-7	2	0
COc1ccc(-c2cnc3c(NC=O)cc(-c4ccc(F)cc4)cn23)cc1OC	nt	15*	nt	nt	nt	21*	1
O=c1[nH]c2cccnc2c2ccsc12	10	23*	2	9	-28	17*	0
CC(NC(=O)c1cc2cc(Br)ccc2oc1=N)c1ccccc1 (centres undefined)	-6	-2	-2	18	-16	nt	nt
C=CCn1c(SC2CCOC2=O)nc2sc(C)c(C)c2c1=O (centres undefined)	-12	35*	-10	-15	-20	36*	0
Oc1cc(NCc2ccc(F)cc2)cc2cccnc12	nt	-2	-17	21	-20	nt	nt
